Assay results of several laboratories.
Compare with care: the assays were run in different laboratories.
Target: Serine/threonine-protein kinase pim-2 (PIM2, Homo sapiens, UniProt Q9P1W9)

| Structure (SMILES) | assay | conditions | endpoint | value |
| --- | --- | --- | --- | --- |
| CNc1cccc2cc(C(=O)Nc3ccc(C(=O)O)cc3)c(=O)[nH]c12 | enzyme activity, inhibitor | 10 µM | inhibition | 13% |
| CCC(=O)N[C@H]1CC[C@@H](C(=O)N(C)c2ccc(-c3nc4ccccc4o3)cc2)C1 | cell-free assay, competition with immobilised ligand | 1 µM | remaining binding | 100% |
| Cc1cc(NC(=O)c2cccc3cc(-c4cccc5[nH]nc(N)c45)ccc23)ccc1F | enzyme activity, inhibitor | 0.1 µM | activity vs control | 87% |
| CNC(=O)c1cc(Oc2ccc(NC(=O)Nc3ccc(Cl)c(C(F)(F)F)c3)cc2)ccn1 | enzyme activity, inhibitor | 0.3 µM | inhibition | 6% |
| COc1cc2ncnc(Nc3ccc(Oc4ccccc4)cc3C)c2cc1OC | enzyme activity, inhibitor | 1 µM | inhibition | -2% |
| CS(=O)(=O)Nc1cccc(-c2csc(NC(=O)CSc3nc4nccnc4c(=O)n3CCc3ccccc3)n2)c1 | enzyme activity, inhibitor | 10 µM | inhibition | -8% |
| Cc1ccc(NC(=O)c2ccc(CN3CCN(C)CC3)cc2)cc1Nc1nc(-c2cccnc2)cs1 | cell-free assay | 0.5 µM | remaining signal | 118% |
| CNC(=O)c1ccc(Nc2ncc(C(F)(F)F)c(NCc3nccnc3N(C)S(C)(=O)=O)n2)cc1 | cell-free assay, competition with immobilised ligand | 0.1 µM | remaining binding | 100% |
| O=C(Nc1cnn(-c2csc(C(=O)NC3COC3)c2)c1)Nc1ccccc1Cl | enzyme activity, inhibitor | 5 µM | remaining activity | 96.4% |
| CC(C)CC(=O)N1CCc2nc(-c3ccc(Br)cc3)nc(N(C)Cc3ccccc3)c2C1 | cell-free assay, competition with immobilised ligand | 0.1 µM | remaining binding | 100% |
| CCCOc1ccc(OC)c(F)c1C(=O)c1ccc(C(=O)N[C@@H]2CNC[C@H]2NC(=O)c2ccc3[nH]ncc3c2)cc1 | enzyme activity, inhibitor | 10 µM | remaining activity | 101% |
| CSc1nc(C)c(-c2ccnc(Nc3ccc(N4CCOCC4)cc3)c2)[nH]1 | enzyme activity, inhibitor | 10 µM | inhibition | -4.8% |
| CC(C)(C)c1nc(-c2cccc(NS(=O)(=O)c3c(F)cccc3F)c2F)c(-c2ccnc(N)n2)s1 | enzyme activity, inhibitor, radiometric | 1 µM | remaining activity | 77% |
| FC(F)c1nc2ccccc2n1-c1nc(N2CCOCC2)nc(N2CCOCC2)n1 | enzyme activity, inhibitor | 10 µM | remaining activity | 92% |
| Nc1ncnc2occ(-c3ccc(NC(=O)Nc4cc(C(F)(F)F)ccc4F)cc3)c12 | cell-free assay, inhibitor | 20 µM | remaining signal | 100% |
| FC(F)(F)Oc1cccc(-c2cnc3ccc(-c4ccncc4)nn23)c1 | enzyme activity, inhibitor, radiometric | 1 µM | activity vs control | 88% |

| Structure (SMILES) | assay | conditions | endpoint | value |
| --- | --- | --- | --- | --- |
| Cc1ccc(NC(=O)c2ccc(C)c(C(F)(F)F)c2)cc1C#Cc1nn(C2CCC(O)CC2)c2ncnc(N)c12 (stereo not shown) | cell-free assay | 10 µM | remaining signal | 112% |
| CS(=O)(=O)N1CCCC(NC(=O)[C@H](CCC2CCCCC2)NC(=O)c2ccc(CNc3ncnc4c3nnn4-c3ccccc3)cc2)C1 (stereo partly shown) | cell-free assay, competition with immobilised ligand | 0.1 µM | remaining binding | 88% |
| COc1cc(Nc2cnc(C#N)c(O[C@H](C)CN(C)C)n2)ncc1-c1cnn(C)c1 | enzyme activity, inhibitor, radiometric | 1 µM | remaining activity | 98% |
| O=C1NC(c2ccccn2)Sc2ccccc21 (stereo not shown) | cell-free assay, competition with immobilised ligand | 1 µM | remaining binding | 88% |
| CCN(CC)CCNC(=O)c1c(C)[nH]c(/C=C2\C(=O)Nc3ccc(F)cc32)c1C | cell-free assay | 0.5 µM | remaining signal | 97.2% |
| Cc1c(NC(=O)c2cc(C(N)=O)nc3cc(F)ccc23)c(C(F)(F)F)nn1Cc1ccc(C#N)cc1 | cell-free assay, competition with immobilised ligand | 1 µM | remaining binding | 94% |
| COc1cc(Cl)c(C(=O)N[C@@H](CN[C@H]2CC[C@@H](N)CC2)Cc2ccc(C#N)cc2)cc1-c1ccc(CN[C@H](C)c2ccc(C)cc2)o1 | enzyme activity, inhibitor | 1 µM | remaining activity | 92% |
| Nc1nc(NC2CCCCC2)sc1C(=O)c1ccccc1 | enzyme activity, inhibitor | 10 µM | remaining activity | 94% |
| C[C@@H]1CN(c2cc(-c3n[nH]c4ccc(OC5(C)CC5)cc34)ncn2)C[C@H](C)O1 | cell-free assay, competition with immobilised ligand | 0.1 µM | remaining binding | 88% |
| C#Cc1cccc(Nc2ncnc3cc(OCCOC)c(OCCOC)cc23)c1 | cell-free assay | 0.5 µM | remaining signal | 97.9% |
| CCCS(=O)(=O)Nc1ccc(F)c(C(=O)c2c[nH]c3ncc(-c4ccc(Cl)cc4)cc23)c1F | enzyme activity, inhibitor | 1 µM | inhibition | < 10% |
| Cc1nc(N2CC[C@@H](O)C2)ncc1-c1cc(C(F)(F)F)cc2[nH]ncc12 | binding, competition with immobilised ligand | 1 µM | remaining binding | 89% |
| Cc1ccc(Nc2nccc(N(C)c3ccc4c(C)n(C)nc4c3)n2)cc1S(N)(=O)=O | enzyme activity, inhibitor | 0.5 µM | remaining activity | 101% |
| CC(C)(C)C(=O)c1sc(NC2CCCCC2)nc1N | enzyme activity, inhibitor | 10 µM | remaining activity | 109% |
| O=C(Nc1cnn(-c2csc(C(=O)NC3COC3)c2)c1)Nc1c(F)cccc1Cl | enzyme activity, inhibitor | 5 µM | remaining activity | 129% |
